Assay outcomes: PubChem, several laboratories
Hits are enriched below; roughly 5.1% of the tested compounds scored in any of these assays.
NF-kB expr up: activators of NF-kB expression in neurons, primary screen, cell-based, HTS; human neuronal cells, NF-kB reporter expression; hits give high values; 1.6% of 190,000 active; fold change at 12.5 µM; in the data active means fold change above about 3.3
APP 5'UTR act: activators of APP 5'UTR luciferase reporter, primary screen, SH-SY5Y cells; SH-SY5Y APP 5'UTR luciferase reporter, luminescence; zero percent = DMSO vehicle wells; activation, % at 2 µM; 1% of 190,000 active; AID 1276, 2008;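 active means activation above a set limit, based on mean plus 3 SD of controls, cut at about 140% in these data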
STAT1 inh: STAT1 signaling inhibitors, primary screen, cell-based, HTS, luciferase reporter. AID 920, 2007. NIH 3T3 STAT1-luciferase reporter, IFN-gamma, luminescence. 0.35% of 200,000 active. inhibition, % at 5.5 µM;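 active means inhibition above a set limit, the mean inhibition across all tested compounds plus 3 SD, cut at about 34% in these data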;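 further: 0% = IFN-gamma with DMSO and 100% = IFN-gamma with 300 µM nifuroxazide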
STAT1 act: STAT1 signaling activators, primary screen, cell-based, HTS, luciferase reporter. NIH 3T3 STAT1-luciferase reporter, IFN-gamma, luminescence; 100% = IFN-gamma alone, no compound. activation (% of control), % at 5.5 µM. AID 932, 2007. 2.6% of 200,000 active;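 active means activation above the screen-wide mean activation plus 3 SD, cut at about 130% in these data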;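 further: raw ratio to IFN-gamma control signal so 100% means no change and 0% no light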
STAT3 inh-1: IL-6 driven STAT3 reporter inhibitors, primary screen, U3A cells, luciferase, luminescence, MLSCN library | IL-6 STAT3-luciferase reporter; host cell line lacks STAT1 | inhibition, % at 5.5 µM | 0.89% of 190,000 active | AID 862, 2007;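 active means inhibition above the mean inhibition across all screened compounds plus 3 SD, cut at about 44% in these data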;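 further: 0% = DMSO only wells and 100% = 100 µM nifuroxazide control wells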
STAT3 activator: IL-6 driven STAT3 reporter potentiators, primary screen, U3A cells, luciferase, luminescence, MLSCN library; IL-6 STAT3-luciferase reporter; 100% = signal with IL-6 EC80 alone; activation (% of control), % at 5.6 µM; 0.91% of 190,000 active; AID 871, 2007;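 active means activation above the screen-wide mean of compound activation plus 3 SD, cut at about 130% in these data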;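 further: 0% = background luminescence of wells with medium and substrate only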
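Material: human U3A cells carrying STAT3-luciferase construct. Measured by: reporter luminescence signal. Timing: compound 1 h, then IL-6 6 h at 37 °C.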
STAT3 inh-2: STAT3 reporter inhibitors, retest of hits, confirmation, U3A cells, luciferase, luminescence | shares compounds with STAT3 inh-1 | IL-6 STAT3 luciferase reporter; cell line lacks STAT1 | inhibition, % at 5.7 µM | 45% of 1,200 active | AID 1265, 2008;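 active means inhibition above the hit cutoff computed for the primary STAT3 screen, cut at about 44% in these data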;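 further: 0% = IL-6 plus DMSO and 100% = IL-6 plus nifuroxazide control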
NFkB inh STAT3ct: NF-kB reporter inhibitors in human cells, confirmation, counter-screen for STAT3 inhibitor project, cell-based, HEK293T, luciferase, TNF-alpha stimulus. shares compounds with STAT3 inh-1. TNF-alpha induced. inhibition, % at 5.7 µM. 36% of 1,200 active;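 active means inhibition above the mean of solvent-only control wells plus 3 SD, cutoff set per campaign, cut at about 13% in these data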;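 further: 0% = TNF-alpha with DMSO and 100% = TNF-alpha with MG high control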
STAT1 inh STAT3c: STAT1 reporter inhibitors, IFN-gamma induced, confirmation, counter-screen for STAT3 inhibitor project, cell-based, NIH 3T3, luciferase luminescence. shares compounds with STAT3 inh-1. NIH 3T3 STAT1-luciferase reporter. inhibition, % at 5.7 µM. 27% of 1,200 active. AID 1317, 2008;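 active means inhibition above the mean plus 3 SD of solvent-only control wells, limit set per screening run, cut at about 16% in these data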;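 further: 0% = DMSO with IFN-gamma and 100% = nifuroxazide control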
* = called active by the depositor; x = not tested or not shown.

SMILES	NF-kB expr up	APP 5'UTR act	STAT1 inh	STAT1 act	STAT3 inh-1	STAT3 activator	STAT3 inh-2	NFkB inh STAT3ct	STAT1 inh STAT3c
CC(C)c1nnc(NC(=O)c2ccc3c(c2)OCO3)s1	4.77*	147.9*	21.8	79.4	78.9*	32.4	48.5*	4.2	-55.5
Cc1ccc(C)n1-c1ccc(-c2ccnc(N)n2)cc1	0.93	-4.4	-9.3	108.3	44.8*	65.9	2.6	-3.8	-28.4
O=C(O)c1cnn(-c2ccccc2)c1C(F)(F)F	1.17	-5.7	-20.6	118.8	-3.9	106.5	x	x	x
CCOC(=O)C(C)N1N=C(/C=C/c2ccc(C)cc2)CCC1=O (centres undefined)	1.21	7.4	-0.8	100.7	1.6	102.8	x	x	x
O=S(=O)(c1ccc(N2CCCC2)cc1)C(F)(F)F	1.29	3.0	7.1	95.5	43.6*	65.9	10.3	-7.7	-8.7
CC(=O)c1cccc(NC(=O)Nc2ccc(C(=O)N3CCCC3)cc2)c1	1.09	22.3	13.6	87.5	13.2	88.2	x	x	x
O=C(Cn1nc(-c2ccc3c(c2)OCCO3)ccc1=O)Nc1cccc(NC(=O)c2ccccn2)c1	1.12	-1.8	-4.9	104.3	13.1	95.0	x	x	x
CCN(CC)C(=O)c1ccc(S(=O)(=O)N2CCC(c3nc4ccccc4s3)CC2)cc1	0.85	26.8	21.7	83.7	67.1*	45.8	50.9*	11.0	17.6*
Cc1cc(/C=N/NC(=O)c2cccs2)c(C)n1-c1ccccc1	1.28	162.8*	20.6	81.1	67.6*	45.8	11.6	27.4*	-79.1
O=C(Nc1nonc1NC(=O)c1cccs1)c1cccs1	0.93	-18.4	10.9	91.2	43.6*	66.2	46.9*	13.3*	7.5
Cc1ccc(NC(=O)c2cc(Cl)nc3ccccc23)cc1	1	7.0	2.5	97.7	6.8	103.0	x	x	x
CCCSc1nn2c(=O)c3ccccc3nc2s1	3.02	82.0	-29.1	126.7	20.2	82.3	x	x	x
O=C(c1cc(-c2ccc(F)cc2)on1)N1CCCC1	3.53*	79.7	-22.8	120.6	46.0*	65.7	9.7	-34.1	-83.9
NC(=O)c1ccc(-c2ncc(-c3ccccc3)o2)cc1	11.6*	126.4	31.6	71.3	54.1*	55.1	2.3	20.4*	-44.4
CCOc1cccc(C(=O)Nc2nnc(-c3ccco3)s2)c1	3.3*	119.8	-26.8	124.6	47.2*	60.9	7.1	-15.1	-61.4
Cc1cc(-n2c(C)cc(C(=O)CSc3ncnc4ccccc34)c2C)no1	1.06	-3.6	18.1	83.3	75.0*	40.9	75.1*	24.7*	23.2*
Cc1ccc(C(=O)Nc2nc3ccc(S(C)(=O)=O)cc3s2)o1	2.14	102.7	-22.3	120.6	10.7	93.3	x	x	x
Cc1ccccc1N(CC(=O)Nc1ccc(S(=O)(=O)N2CCOCC2)cc1)S(C)(=O)=O	1.02	-14.3	-6.9	105.4	10.2	101.1	x	x	x
CCOc1ccc(S(=O)(=O)NCc2ccncc2)cc1	0.56	-12.9	28.4	73.8	88.5*	26.8	81.6*	33.7*	23.5*
